Assay results taken from ChEMBL document CHEMBL1138533 (Antimicrob Agents Chemother, 2007).

How the values were obtained:
Assay type in all cases: ADME, organism-based
[1] = Unbound drug concentration in beta lactamase-positive Haemophilus influenzae pharmacokinetic simulation model dosed as amoxicillin-clavulanic acid at simulated human serum concentration of 2000/125 mg, po bid after 12 hrs; conditions: in vivo
In short: (§1)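 Two-compartment hollow-fibre dynamic model at 37°C, Haemophilus test medium; total or free serum profiles of oral bid regimens simulated over 48 h by computer-controlled peristaltic dilution. […] Parameters from noncompartmental analysis: Cmax/Tmax observed, AUC0-24 by linear-log trapezoidal rule. Triplicate.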

[2] = Unbound drug concentration in beta lactamase-negative Haemophilus influenzae pharmacokinetic simulation model dosed as amoxicillin-clavulanic acid at simulated human serum concentration of 2000/125 mg, po bid after 8 hrs; in short: as §1
[3] = Half life in beta lactamase-negative Haemophilus influenzae pharmacokinetic simulation model dosed as amoxicillin-clavulanic acid at simulated human serum concentration of 2000/125 mg, po bid after 48 hrs
[4] = Unbound drug concentration in beta lactamase-positive Haemophilus influenzae pharmacokinetic simulation model dosed as amoxicillin-clavulanic acid at simulated human serum concentration of 2000/125 mg, po bid after 6 hrs; conditions: in vivo; in short: as §1
[5] = Drug concentration in beta lactamase-negative Haemophilus influenzae pharmacokinetic simulation model dosed as amoxicillin-clavulanic acid at simulated human serum concentration of 2000/125 mg, po bid after 1 hr
[6] = Unbound drug concentration in beta lactamase-negative Haemophilus influenzae pharmacokinetic simulation model dosed as amoxicillin-clavulanic acid at simulated human serum concentration of 2000/125 mg, po bid after 2 hrs; in short: as §1
[7] = AUC (0 to 24 hrs) in beta lactamase-negative Haemophilus influenzae pharmacokinetic simulation model dosed as amoxicillin-clavulanic acid at simulated human serum concentration of 2000/125 mg, po bid after 48 hrs
[8] = fCmax in beta lactamase-positive Haemophilus influenzae pharmacokinetic simulation model dosed as amoxicillin-clavulanic acid at simulated human serum concentration of 2000/125 mg, po bid after 48 hrs; conditions: in vivo; in short: as §1
[9] = Unbound drug concentration in beta lactamase-positive Haemophilus influenzae pharmacokinetic simulation model dosed as amoxicillin-clavulanic acid at simulated human serum concentration of 2000/125 mg, po bid after 1.5 hr; in short: as §1
[10] = Cmax in beta lactamase-negative Haemophilus influenzae pharmacokinetic simulation model dosed as amoxicillin-clavulanic acid at simulated human serum concentration of 2000/125 mg, po bid after 48 hrs
[11] = Tmax in beta lactamase-negative Haemophilus influenzae pharmacokinetic simulation model dosed as amoxicillin-clavulanic acid at simulated human serum concentration of 2000/125 mg, po bid after 48 hrs; in short: as §1
[12] = Unbound drug concentration in beta lactamase-negative Haemophilus influenzae pharmacokinetic simulation model dosed as amoxicillin-clavulanic acid at simulated human serum concentration of 2000/125 mg, po bid after 12 hrs; in short: as §1
[13] = Unbound drug concentration in beta lactamase-positive Haemophilus influenzae pharmacokinetic simulation model dosed as amoxicillin-clavulanic acid at simulated human serum concentration of 2000/125 mg, po bid after 4 hrs; in short: as §1
[14] = Unbound drug concentration in beta lactamase-positive Haemophilus influenzae pharmacokinetic simulation model dosed as amoxicillin-clavulanic acid at simulated human serum concentration of 2000/125 mg, po bid after 1 hr; in short: as §1
[15] = Cmax in beta lactamase-positive Haemophilus influenzae pharmacokinetic simulation model dosed as amoxicillin-clavulanic acid at simulated human serum concentration of 2000/125 mg, po bid after 48 hrs
[16] = Unbound drug concentration in beta lactamase-negative Haemophilus influenzae pharmacokinetic simulation model dosed as amoxicillin-clavulanic acid at simulated human serum concentration of 2000/125 mg, po bid after 1.5 hr; in short: as §1
[17] = Half life of free unbound fraction in beta lactamase-negative Haemophilus influenzae pharmacokinetic simulation model dosed as amoxicillin-clavulanic acid at simulated human serum concentration of 2000/125 mg, po bid after 48 hrs; conditions: read-out: ft1/2 (converted)
[18] = fCmax in beta lactamase-negative Haemophilus influenzae pharmacokinetic simulation model dosed as amoxicillin-clavulanic acid at simulated human serum concentration of 2000/125 mg, po bid after 48 hrs; conditions: in vivo; in short: as §1
[19] = Unbound drug concentration in beta lactamase-negative Haemophilus influenzae pharmacokinetic simulation model dosed as amoxicillin-clavulanic acid at simulated human serum concentration of 2000/125 mg, po bid after 10 hrs; in short: as §1
[20] = Drug concentration in beta lactamase-positive Haemophilus influenzae pharmacokinetic simulation model dosed as amoxicillin-clavulanic acid at simulated human serum concentration of 2000/125 mg, po bid after 4 hrs; conditions: in vivo
[21] = fAUC (0 to 24 hrs) in beta lactamase-positive Haemophilus influenzae pharmacokinetic simulation model dosed as amoxicillin-clavulanic acid at simulated human serum concentration of 2000/125 mg, po bid after 48 hrs; conditions: in vivo; in short: as §1
[22] = Unbound drug concentration in beta lactamase-positive Haemophilus influenzae pharmacokinetic simulation model dosed as amoxicillin-clavulanic acid at simulated human serum concentration of 2000/125 mg, po bid after 10 hrs; conditions: in vivo; in short: as §1
[23] = Unbound drug concentration in beta lactamase-positive Haemophilus influenzae pharmacokinetic simulation model dosed as amoxicillin-clavulanic acid at simulated human serum concentration of 2000/125 mg, po bid after 2 hrs; conditions: in vivo; in short: as §1
[24] = fTmax in beta lactamase-negative Haemophilus influenzae pharmacokinetic simulation model dosed as amoxicillin-clavulanic acid at simulated human serum concentration of 2000/125 mg, po bid after 48 hrs; conditions: read-out: fTmax; in short: as §1
[25] = Unbound drug concentration in beta lactamase-negative Haemophilus influenzae pharmacokinetic simulation model dosed as amoxicillin-clavulanic acid at simulated human serum concentration of 2000/125 mg, po bid after 3 hrs; in short: as §1
[26] = Unbound drug concentration in beta lactamase-positive Haemophilus influenzae pharmacokinetic simulation model dosed as amoxicillin-clavulanic acid at simulated human serum concentration of 2000/125 mg, po bid after 3 hrs; conditions: in vivo; in short: as §1
[27] = Drug concentration in beta lactamase-positive Haemophilus influenzae pharmacokinetic simulation model dosed as amoxicillin-clavulanic acid at simulated human serum concentration of 2000/125 mg, po bid after 12 hrs; conditions: in vivo
[28] = Unbound drug concentration in beta lactamase-negative Haemophilus influenzae pharmacokinetic simulation model dosed as amoxicillin-clavulanic acid at simulated human serum concentration of 2000/125 mg, po bid after 1 hr; in short: as §1
[29] = Drug concentration in beta lactamase-positive Haemophilus influenzae pharmacokinetic simulation model dosed as amoxicillin-clavulanic acid at simulated human serum concentration of 2000/125 mg, po bid after 6 hrs; conditions: in vivo
[30] = Drug concentration in beta lactamase-negative Haemophilus influenzae pharmacokinetic simulation model dosed as amoxicillin-clavulanic acid at simulated human serum concentration of 2000/125 mg, po bid after 10 hrs; conditions: in vivo
[31] = Unbound drug concentration in beta lactamase-positive Haemophilus influenzae pharmacokinetic simulation model dosed as amoxicillin-clavulanic acid at simulated human serum concentration of 2000/125 mg, po bid after 8 hrs; conditions: in vivo; in short: as §1
[32] = Drug concentration in beta lactamase-positive Haemophilus influenzae pharmacokinetic simulation model dosed as amoxicillin-clavulanic acid at simulated human serum concentration of 2000/125 mg, po bid after 10 hrs
[33] = fAUC (0 to 24 hrs) in beta lactamase-negative Haemophilus influenzae pharmacokinetic simulation model dosed as amoxicillin-clavulanic acid at simulated human serum concentration of 2000/125 mg, po bid after 48 hrs; conditions: in vivo; in short: as §1
[34] = Unbound drug concentration in beta lactamase-negative Haemophilus influenzae pharmacokinetic simulation model dosed as amoxicillin-clavulanic acid at simulated human serum concentration of 2000/125 mg, po bid after 4 hrs; in short: as §1
[35] = Drug concentration in beta lactamase-negative Haemophilus influenzae pharmacokinetic simulation model dosed as amoxicillin-clavulanic acid at simulated human serum concentration of 2000/125 mg, po bid after 2 hrs; conditions: in vivo
[36] = Drug concentration in beta lactamase-positive Haemophilus influenzae pharmacokinetic simulation model dosed as amoxicillin-clavulanic acid at simulated human serum concentration of 2000/125 mg, po bid after 3 hrs; conditions: in vivo
[37] = AUC (0 to 24 hrs) in beta lactamase-positive Haemophilus influenzae pharmacokinetic simulation model dosed as amoxicillin-clavulanic acid at simulated human serum concentration of 2000/125 mg, po bid after 48 hrs
[38] = Unbound drug concentration in beta lactamase-negative Haemophilus influenzae pharmacokinetic simulation model dosed as amoxicillin-clavulanic acid at simulated human serum concentration of 2000/125 mg, po bid after 6 hrs; in short: as §1
[39] = Drug concentration in beta lactamase-positive Haemophilus influenzae pharmacokinetic simulation model dosed as amoxicillin-clavulanic acid at simulated human serum concentration of 2000/125 mg, po bid after 1 hr; conditions: in vivo
[40] = Protein binding in beta lactamase-negative Haemophilus influenzae pharmacokinetic simulation model dosed as amoxicillin-clavulanic acid at simulated human serum concentration of 2000/125 mg, po bid after 48 hrs; conditions: read-out: PB (converted)
[41] = Drug concentration in beta lactamase-negative Haemophilus influenzae pharmacokinetic simulation model dosed as amoxicillin-clavulanic acid at simulated human serum concentration of 2000/125 mg, po bid after 3 hrs; conditions: in vivo

`CC1(C)S[C@@H]2[C@H](NC(=O)[C@H](N)c3ccc(O)cc3)C(=O)N2[C@H]1C(=O)O` [AMOXICILLIN] gave a Drug uptake [1] of under 0.03 µg/mL, a Drug uptake [2] of 1.7 µg/mL and a half-life [3] of 1.3 h. The Drug uptake [4] was under 0.03 µg/mL, the Drug uptake [5] was 11.6 µg/mL and the Drug uptake [6] was 11.8 µg/mL. The AUC at 24 h [7] was 73100 ng·h/mL, the fCmax [8] was 13.3 µg/mL and the Drug uptake [9] was 13.3 µg/mL. For the same molecule, the Cmax [10] was 17200 ng/mL, the Tmax [11] was 1.5 h and the Drug uptake [12] was 0.3 µg/mL. It also gave a Drug uptake [13] of 0.8 µg/mL, a Drug uptake [14] of 9.9 µg/mL and a Cmax [15] of 17400 ng/mL. The Drug uptake [16] was 13.6 µg/mL, the half-life [17] was 1.4 h and the fCmax [18] was 13.6 µg/mL. For the same molecule, the Drug uptake [19] was 0.6 µg/mL, the Drug uptake [20] was 5.5 µg/mL and the fAUC [21] was 22500 ng·h/mL. The Drug uptake [22] was under 0.03 µg/mL, the Drug uptake [23] was 7.8 µg/mL and the Tmax [24] was 1.5 h. For the same molecule, the Drug uptake [25] was 10.1 µg/mL, the Drug uptake [26] was 2.9 µg/mL and the Drug uptake [27] was under 0.03 µg/mL. For the same molecule, the Drug uptake [28] was 10.4 µg/mL, the Drug uptake [29] was 2.1 µg/mL and the Drug uptake [30] was 0.8 µg/mL. The Drug uptake [31] was under 0.03 µg/mL, the Drug uptake [32] was under 0.03 µg/mL and the fAUC [33] was 60700 ng·h/mL. It also gave a Drug uptake [34] of 8.2 µg/mL, a Drug uptake [35] of 15.5 µg/mL and a Drug uptake [36] of 10.5 µg/mL. The AUC at 24 h [37] was 48700 ng·h/mL, the Drug uptake [38] was 5 µg/mL and the Drug uptake [39] was 11.6 µg/mL.

Molecule `O=C(O)[C@H]1/C(=C/CO)O[C@@H]2CC(=O)N21` [CLAVULANIC ACID] has a Drug uptake [1] of under 0.03 µg/mL, a Drug uptake [2] of under 0.03 µg/mL and a half-life [3] of 1 h. The Drug uptake [4] was 0.1 µg/mL, the Drug uptake [5] was 1.3 µg/mL and the Drug uptake [6] was 1 µg/mL. For the same molecule, the AUC at 24 h [7] was 4700 ng·h/mL, the fCmax [8] was 1.4 µg/mL and the Drug uptake [9] was 1.4 µg/mL. It also gave a Cmax [10] of 2100 ng/mL, a Tmax [11] of 1.5 h and a Drug uptake [12] of under 0.03 µg/mL. The Drug uptake [13] was 0.1 µg/mL, the Drug uptake [14] was 0.9 µg/mL and the Cmax [15] was 2100 ng/mL. The fraction unbound at 48 h [40] was 0.75, the Drug uptake [16] was 1.5 µg/mL and the half-life [17] was 1 h. It also gave a fCmax [18] of 1.5 µg/mL, a Drug uptake [19] of under 0.03 µg/mL and a Drug uptake [20] of 0.4 µg/mL. It also gave a fAUC [21] of 2800 ng·h/mL, a Drug uptake [22] of under 0.03 µg/mL and a Drug uptake [23] of 1 µg/mL. It also gave a Tmax [24] of 1.5 h, a Drug uptake [25] of 0.5 µg/mL and a Drug uptake [26] of 0.4 µg/mL. It also gave a Drug uptake [27] of under 0.03 µg/mL, a Drug uptake [28] of 0.9 µg/mL and a Drug uptake [29] of 0.1 µg/mL. For the same molecule, the Drug uptake [30] was under 0.03 µg/mL, the Drug uptake [31] was under 0.03 µg/mL and the Drug uptake [32] was under 0.03 µg/mL. For the same molecule, the fAUC [33] was 2900 ng·h/mL, the Drug uptake [34] was 0.2 µg/mL and the Drug uptake [35] was 1.4 µg/mL. It also gave a Drug uptake [36] of 0.7 µg/mL, a Drug uptake [41] of 0.7 µg/mL and an AUC at 24 h [37] of 4500 ng·h/mL. For the same molecule, the Drug uptake [38] was 0.1 µg/mL and the Drug uptake [39] was 1.2 µg/mL.
